Test results from publication PMC7119000 (Phytomedicine, 2013).
Read-outs that look alike come from different tables or passages of the source. One block for each compound: values may come before it.

Columns and labels:
Caco-2 cell monolayers [1] = conditions: flavonoids glucosides; ref the previous report; cited from earlier work
Caco-2 cell monolayers [2] = assay: In vitro Caco-2 cell monolayer transport, apical-to-basolateral; format: in vitro ADME, human; conditions: for Apically loaded amount retained on the apical side: Caco-2 cell transport, authors' unpublished data
Procedure, shortened: (§1)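 Caco-2 cells grown in high-glucose DMEM with 10% FBS and 1% nonessential amino acids at 37 °C, 5% CO2. Seeded at 1.0 × 10^5 cells/cm2 on 4.2 cm2 inserts. Monolayers with TEER >250 Ω cm2 were HBSS-washed and preincubated 1 h at 37 °C. Compound was loaded apically, with samples taken at 0–4 h. Analysed by UPLC–MS/MS; Papp = (dQ/dt)/(A × C0).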

[3] = as above; format: in vitro ADME, human; conditions: human, Caco-2
Procedure, shortened: as §1

[4] = format: in vivo, rat; conditions: for AUC(0-t) / Cmax / Tmax: male, SD, rat, plasma, po

- Apically loaded amount retained on the apical side (Caco-2 cell monolayers [2]): about 100%
Compound: O=c1cc(-c2ccc(O)c(O)c2)oc2cc(O[C@@H]3O[C@H](CO)[C@@H](O)[C@H](O)[C@H]3O)cc(O)c12 [Galuteolin]
- Absorption into Caco-2 cell (Caco-2 cell monolayers [1]): cannot be well absorbed

- Apically loaded amount retained on the apical side (Caco-2 cell monolayers [2]): about 100%
Compound: C[C@@H]1O[C@@H](OC[C@H]2O[C@@H](Oc3c(-c4ccc(O)c(O)c4)oc4cc(O)cc(O)c4c3=O)[C@H](O)[C@@H](O)[C@@H]2O)[C@H](O)[C@H](O)[C@H]1O [Rutin]
- Absorption into Caco-2 cell (Caco-2 cell monolayers [1]): cannot be well absorbed

Continued, compound first:

Compound: O=c1c(O[C@@H]2O[C@H](CO)[C@H](O)[C@H](O)[C@H]2O)c(-c2ccc(O)c(O)c2)oc2cc(O)cc(O)c12 [Hyperoside]
- Absorption into Caco-2 cell (Caco-2 cell monolayers [1]): cannot be well absorbed

Compound: O=c1cc(-c2ccc(O)c(O)c2)oc2cc(O[C@@H]3O[C@H](CO)[C@H](O)[C@H](O)[C@H]3O)cc(O)c12 [Luteolin-7-o--β-D-galactoside]
- Absorption into Caco-2 cell (Caco-2 cell monolayers [1]): cannot be well absorbed

Compound: O=C(/C=C/c1ccc(O)c(O)c1)O[C@@H]1C[C@](O)(C(=O)O)C[C@@H](O)[C@H]1O [Chlorogenic acid]
- Papp A→B at 4 h [3]: 190 ± 33.5 nm/s
- Papp-value increased to, compared to control (Caco-2 cell monolayers [2]; with addition of 0.1% (w/v) of COS): 9800%
- AUC(0-t) ([4]; 25 mg/kg): 0.658 µg·h/mL
- Cmax ([4]; 25 mg/kg): 0.284 ± 0.0768 µg/mL
- Tmax ([4]; 25 mg/kg): 13.8 min
- AUC(0-t) ([4]; 10 ml/kg): 0.541 µg·h/mL
- Cmax ([4]; 10 ml/kg): 0.236 ± 0.0612 µg/mL
- Tmax ([4]; 10 ml/kg): 30 min
- AUC increased to, compared to control ([4]; with COS 25 mg/kg, rats, oral): 122%

Compound: O=c1c(O[C@@H]2O[C@H](CO)[C@H](O)[C@H](O)[C@H]2O)c(-c2ccc(O)c(O)c2)oc2cc(O)cc(O)c12 [hyperin]
- Apically loaded amount retained on the apical side (Caco-2 cell monolayers [2]): about 100%
